Test results published in ChEMBL document CHEMBL5705898 (Proc Natl Acad Sci U S A, 2014).

Columns and labels:
Caspase-3 (Homo sapiens) = Caspase-3 (Homo sapiens) (UniProt P42574); assay: Inhibition of human caspase-3 at 10 uM relative to control
[1] = target: Muscarinic acetylcholine receptor M4 (Homo sapiens) (UniProt P08173); assay: Inhibition of human M4 receptor at 10 uM relative to control
[2] = target: Sodium-dependent dopamine transporter (Homo sapiens) (UniProt Q01959); assay: Inhibition of human dopamine transporter at 10 uM relative to control
[3] = target: Beta-1 adrenergic receptor (Homo sapiens) (UniProt P08588); assay: Inhibition of human beta 1 receptor at 10 uM relative to control
[4] = target: Alpha-1B adrenergic receptor (Homo sapiens) (UniProt P35368); assay: Inhibition of human alpha 1B receptor at 10 uM relative to control
[5] = Permeability of compound in MDCKII-LE cells; type: ADME, cell-based, Canis lupus familiaris; details: dog, MDCK; read-out: permeability
[6] = target: Muscarinic acetylcholine receptor M1 (Homo sapiens) (UniProt P11229); assay: Inhibition of human M1 receptor at 10 uM relative to control
[7] = target: Melanocortin receptor 3 (Homo sapiens) (UniProt P41968); assay: Inhibition of human MC3 receptor at 10 uM relative to control
[8] = target: Neuronal acetylcholine receptor; alpha4/beta2 (Homo sapiens) (UniProt P17787+P43681); assay: Inhibition of human N neuronal alpha4 beta2 receptor at 10 uM relative to control; type: protein-complex assay
[9] = target: Substance-K receptor (Homo sapiens) (UniProt P21452); assay: Inhibition of human NK2 receptor at 10 uM relative to control
Homo sapiens [10] = species: Homo sapiens; assay: Inhibition of Na+ channel site 2 (unknown origin) at 10 uM relative to control
[11] = target: Somatostatin receptor type 1 (Homo sapiens) (UniProt P30872); assay: Inhibition of human sst1 at 10 uM relative to control
[12] = target: Bombesin receptor subtype-3 (Homo sapiens) (UniProt P32247); assay: Inhibition of human BB3 receptor at 10 uM relative to control
[13] = target: Alpha-2A adrenergic receptor (Homo sapiens) (UniProt P08913); assay: Inhibition of human alpha 2A receptor at 10 uM relative to control
[14] = target: Estrogen receptor (Homo sapiens) (UniProt P03372); assay: Inhibition of human ERalpha at 10 uM relative to control
[15] = target: Cysteinyl leukotriene receptor 1 (Homo sapiens) (UniProt Q9Y271); assay: Inhibition of human CysLT1 at 10 uM relative to control
[16] = target: Endothelin receptor type B (Homo sapiens) (UniProt P24530); assay: Inhibition of human ETB receptor at 10 uM relative to control
[17] = target: cGMP-specific 3',5'-cyclic phosphodiesterase (Homo sapiens) (UniProt O76074); assay: Inhibition of human PDE5 at 10 uM relative to control
[18] = target: Interstitial collagenase (Homo sapiens) (UniProt P03956); assay: Inhibition of human MMP-1 at 10 uM relative to control
[19] = target: Vasopressin V2 receptor (Homo sapiens) (UniProt P30518); assay: Inhibition of human V2 receptor at 10 uM relative to control
[20] = target: Tyrosine-protein kinase ABL1 (Homo sapiens) (UniProt P00519); assay: Inhibition of human Abl kinase at 10 uM relative to control
[21] = target: Mu-type opioid receptor (Homo sapiens) (UniProt P35372); assay: Inhibition of human mu opioid receptor at 10 uM relative to control
Homo sapiens [22] = species: Homo sapiens; assay: Inhibition of Ca2+ channel L, diltiazem site(unknown origin) at 10 uM relative to control
[23] = target: Gamma-aminobutyric acid receptor subunit beta-1 (Homo sapiens) (UniProt P18505); assay: Inhibition of human GABA beta 1b at 10 uM relative to control
[24] = target: Alpha-2B adrenergic receptor (Homo sapiens) (UniProt P18089); assay: Inhibition of human alpha 2B receptor at 10 uM relative to control
[25] = target: Cholecystokinin receptor type A (Homo sapiens) (UniProt P32238); assay: Inhibition of human CCK1 receptor at 10 uM relative to control
[26] = target: 5-hydroxytryptamine receptor 2B (Homo sapiens) (UniProt P41595); assay: Inhibition of human 5-HT2B receptor at 10 uM relative to control
[27] = Inhibition of SETD7 D256A mutant (unknown origin) using biotinylated H3 (1-25) peptide as substrate incubated for 1 hrs in presence of 3H-SAM by radioactivity based assay; design: species or system Homo sapiens
Summary of the method: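 Scintillation proximity assay on recombinant E. coli-expressed human SETD7(1–366) mutant forms. Read-out was incorporation of the ³H-methyl group from ³H-SAM into histone H3(1–25) peptide, with 2 µM SAM, 2 µM H3(1–25) and 2 nM enzyme. IC50 is given as the mean ± SD of triplicate runs.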

[28] = target: Type-1 angiotensin II receptor (Homo sapiens) (UniProt P30556); assay: Inhibition of human AT1 receptor at 10 uM relative to control
[29] = target: 3',5'-cyclic-AMP phosphodiesterase 4D (Homo sapiens) (UniProt Q08499); assay: Inhibition of human PDE4D2 at 10 uM relative to control
MCF7 = assay: Cytotoxicity against human MCF7 cells assessed as reduction in cell viability at <50 uM by alamar blue assay; type: toxicity, cell-based; details: mcf7, 50 µM
[30] = target: 5-hydroxytryptamine receptor 6 (Homo sapiens) (UniProt P50406); assay: Inhibition of human 5-HT6 receptor at 10 uM relative to control
[31] = target: Substance-P receptor (Homo sapiens) (UniProt P25103); assay: Inhibition of human NK1 receptor at 10 uM relative to control
[32] = target: Vascular endothelial growth factor receptor 1 (Homo sapiens) (UniProt P17948); assay: Inhibition of human FLT-1 kinase (VEGFR1) at 10 uM relative to control
[33] = target: 5-hydroxytryptamine receptor 4 (Homo sapiens) (UniProt Q13639); assay: Inhibition of human 5-HT4e receptor at 10 uM relative to control
[34] = target: Cannabinoid receptor 1 (Homo sapiens) (UniProt P21554); assay: Inhibition of human CB1 receptor at 10 uM relative to control
[35] = target: Histamine H3 receptor (Homo sapiens) (UniProt Q9Y5N1); assay: Inhibition of human H3 receptor at 10 uM relative to control
Homo sapiens [36] = species: Homo sapiens; assay: Inhibition of central BZD receptor (unknown origin) at 10 uM relative to control
[37] = target: Calcium/calmodulin-dependent protein kinase type II subunit alpha (Homo sapiens) (UniProt Q9UQM7); assay: Inhibition of human CaMK2alpha at 10 uM relative to control
[38] = target: Histamine H2 receptor (Homo sapiens) (UniProt P25021); assay: Inhibition of human H2 receptor at 10 uM relative to control
[39] = target: Peroxisome proliferator-activated receptor gamma (Homo sapiens) (UniProt P37231); assay: Inhibition of human PPARgamma at 10 uM relative to control
HFF = assay: Cytotoxicity against HFF cells assessed as reduction in cell viability at <50 uM by alamar blue assay; type: toxicity, cell-based; details: human

Chain of Bombesin receptor subtype-3 (Homo sapiens) (P32247 whole entry): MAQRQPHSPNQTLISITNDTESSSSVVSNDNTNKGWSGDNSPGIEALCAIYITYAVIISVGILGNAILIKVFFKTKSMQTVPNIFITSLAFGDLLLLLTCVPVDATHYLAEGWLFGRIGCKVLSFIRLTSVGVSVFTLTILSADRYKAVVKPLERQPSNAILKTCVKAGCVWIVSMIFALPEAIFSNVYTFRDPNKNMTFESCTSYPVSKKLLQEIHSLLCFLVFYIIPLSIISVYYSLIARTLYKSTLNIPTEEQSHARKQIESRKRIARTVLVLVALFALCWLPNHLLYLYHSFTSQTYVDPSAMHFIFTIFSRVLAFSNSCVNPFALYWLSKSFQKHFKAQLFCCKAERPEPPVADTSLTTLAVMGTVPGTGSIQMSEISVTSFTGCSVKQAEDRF
Chain of Calcium/calmodulin-dependent protein kinase type II subunit alpha (Homo sapiens) (Q9UQM7 whole entry): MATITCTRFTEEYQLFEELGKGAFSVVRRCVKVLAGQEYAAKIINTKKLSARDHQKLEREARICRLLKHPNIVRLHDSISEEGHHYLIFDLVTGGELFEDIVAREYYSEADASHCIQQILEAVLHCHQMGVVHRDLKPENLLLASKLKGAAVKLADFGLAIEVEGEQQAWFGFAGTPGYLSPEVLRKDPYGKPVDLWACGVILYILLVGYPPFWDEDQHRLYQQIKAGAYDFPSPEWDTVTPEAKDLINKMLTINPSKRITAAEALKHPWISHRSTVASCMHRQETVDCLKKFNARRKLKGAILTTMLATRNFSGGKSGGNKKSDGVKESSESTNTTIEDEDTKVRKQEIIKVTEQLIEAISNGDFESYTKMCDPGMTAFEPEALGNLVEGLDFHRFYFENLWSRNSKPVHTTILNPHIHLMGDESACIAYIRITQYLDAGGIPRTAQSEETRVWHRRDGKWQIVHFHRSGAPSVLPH
Chain of 3',5'-cyclic-AMP phosphodiesterase 4D (Homo sapiens) (Q08499 whole entry): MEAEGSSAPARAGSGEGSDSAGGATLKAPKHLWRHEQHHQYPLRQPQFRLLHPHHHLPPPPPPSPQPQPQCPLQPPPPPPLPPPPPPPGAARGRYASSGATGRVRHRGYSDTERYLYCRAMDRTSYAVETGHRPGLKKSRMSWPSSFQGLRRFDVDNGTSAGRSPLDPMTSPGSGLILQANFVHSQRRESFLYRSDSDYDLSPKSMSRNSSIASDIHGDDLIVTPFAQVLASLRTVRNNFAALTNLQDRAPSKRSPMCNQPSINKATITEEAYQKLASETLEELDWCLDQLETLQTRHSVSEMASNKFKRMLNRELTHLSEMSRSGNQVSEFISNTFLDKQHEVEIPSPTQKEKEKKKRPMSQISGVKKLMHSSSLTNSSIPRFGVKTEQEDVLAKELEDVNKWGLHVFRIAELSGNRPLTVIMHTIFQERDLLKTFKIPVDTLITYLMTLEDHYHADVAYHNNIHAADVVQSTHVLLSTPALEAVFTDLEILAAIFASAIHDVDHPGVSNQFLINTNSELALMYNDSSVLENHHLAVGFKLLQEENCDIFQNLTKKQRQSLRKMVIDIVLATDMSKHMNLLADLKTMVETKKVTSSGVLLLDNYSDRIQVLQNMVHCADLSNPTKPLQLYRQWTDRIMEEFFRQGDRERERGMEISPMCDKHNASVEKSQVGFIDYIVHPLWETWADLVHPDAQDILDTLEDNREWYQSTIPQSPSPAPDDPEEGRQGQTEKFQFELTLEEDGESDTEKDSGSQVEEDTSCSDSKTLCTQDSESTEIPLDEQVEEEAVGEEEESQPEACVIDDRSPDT
Chain of Cannabinoid receptor 1 (Homo sapiens) (P21554 whole entry): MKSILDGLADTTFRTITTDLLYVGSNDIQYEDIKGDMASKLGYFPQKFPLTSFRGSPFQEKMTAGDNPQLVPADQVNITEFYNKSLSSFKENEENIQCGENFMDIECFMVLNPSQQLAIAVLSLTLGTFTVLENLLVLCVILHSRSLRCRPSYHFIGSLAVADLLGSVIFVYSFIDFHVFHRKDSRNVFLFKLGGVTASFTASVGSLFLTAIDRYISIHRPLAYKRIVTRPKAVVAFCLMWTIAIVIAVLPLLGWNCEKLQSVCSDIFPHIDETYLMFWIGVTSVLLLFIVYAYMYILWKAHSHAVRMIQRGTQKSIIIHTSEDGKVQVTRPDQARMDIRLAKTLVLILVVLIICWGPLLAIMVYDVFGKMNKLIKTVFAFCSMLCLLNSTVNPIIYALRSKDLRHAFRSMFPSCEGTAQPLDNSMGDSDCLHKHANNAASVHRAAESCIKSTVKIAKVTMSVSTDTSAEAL
Chain of Gamma-aminobutyric acid receptor subunit beta-1 (Homo sapiens) (P18505 whole entry): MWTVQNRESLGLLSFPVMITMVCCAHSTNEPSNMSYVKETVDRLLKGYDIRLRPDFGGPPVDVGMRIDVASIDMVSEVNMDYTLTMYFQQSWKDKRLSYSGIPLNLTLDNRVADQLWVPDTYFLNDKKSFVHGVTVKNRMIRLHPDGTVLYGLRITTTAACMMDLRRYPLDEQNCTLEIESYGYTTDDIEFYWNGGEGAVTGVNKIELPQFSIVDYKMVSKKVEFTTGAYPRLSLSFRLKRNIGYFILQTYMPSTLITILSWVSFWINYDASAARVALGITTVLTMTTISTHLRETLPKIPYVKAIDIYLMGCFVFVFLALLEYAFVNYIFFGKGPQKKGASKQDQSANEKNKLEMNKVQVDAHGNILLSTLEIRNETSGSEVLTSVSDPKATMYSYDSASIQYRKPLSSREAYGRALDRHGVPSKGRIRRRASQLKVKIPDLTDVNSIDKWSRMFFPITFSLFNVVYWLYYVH
Chain of Type-1 angiotensin II receptor (Homo sapiens) (P30556 whole entry): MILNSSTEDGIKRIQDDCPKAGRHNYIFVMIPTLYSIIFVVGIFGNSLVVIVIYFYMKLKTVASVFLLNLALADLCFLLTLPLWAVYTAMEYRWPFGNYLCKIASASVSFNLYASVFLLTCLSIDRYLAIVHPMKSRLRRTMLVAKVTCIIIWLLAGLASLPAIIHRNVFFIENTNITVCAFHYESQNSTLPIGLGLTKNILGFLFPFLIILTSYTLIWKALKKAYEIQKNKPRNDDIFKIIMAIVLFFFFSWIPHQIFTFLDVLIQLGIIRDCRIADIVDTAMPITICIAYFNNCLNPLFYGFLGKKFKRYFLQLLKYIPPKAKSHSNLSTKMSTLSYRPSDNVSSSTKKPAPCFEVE
Chain of Somatostatin receptor type 1 (Homo sapiens) (P30872 whole entry): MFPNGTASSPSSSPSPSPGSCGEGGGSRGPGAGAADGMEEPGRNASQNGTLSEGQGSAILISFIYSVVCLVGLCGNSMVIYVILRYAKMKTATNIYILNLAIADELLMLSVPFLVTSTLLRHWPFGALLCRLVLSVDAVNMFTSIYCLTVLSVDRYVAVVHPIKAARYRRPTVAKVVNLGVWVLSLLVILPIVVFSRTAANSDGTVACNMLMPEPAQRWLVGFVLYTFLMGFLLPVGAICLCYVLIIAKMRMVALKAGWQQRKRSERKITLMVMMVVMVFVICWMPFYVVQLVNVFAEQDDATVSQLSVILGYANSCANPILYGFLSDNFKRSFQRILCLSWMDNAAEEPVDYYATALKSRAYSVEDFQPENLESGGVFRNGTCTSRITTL
Chain of Substance-K receptor (Homo sapiens) (P21452 whole entry): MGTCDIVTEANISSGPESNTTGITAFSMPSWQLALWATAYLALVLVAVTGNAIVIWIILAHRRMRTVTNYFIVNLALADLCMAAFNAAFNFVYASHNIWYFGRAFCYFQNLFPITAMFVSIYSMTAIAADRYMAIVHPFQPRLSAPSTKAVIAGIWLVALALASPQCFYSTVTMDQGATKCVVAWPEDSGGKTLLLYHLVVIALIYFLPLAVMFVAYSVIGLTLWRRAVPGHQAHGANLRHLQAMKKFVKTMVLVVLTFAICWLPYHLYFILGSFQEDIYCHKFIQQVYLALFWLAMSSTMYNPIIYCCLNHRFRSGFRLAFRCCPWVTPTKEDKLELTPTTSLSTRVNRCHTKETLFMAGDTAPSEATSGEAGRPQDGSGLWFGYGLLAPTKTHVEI
Chain of Histamine H3 receptor (Homo sapiens) (Q9Y5N1 whole entry): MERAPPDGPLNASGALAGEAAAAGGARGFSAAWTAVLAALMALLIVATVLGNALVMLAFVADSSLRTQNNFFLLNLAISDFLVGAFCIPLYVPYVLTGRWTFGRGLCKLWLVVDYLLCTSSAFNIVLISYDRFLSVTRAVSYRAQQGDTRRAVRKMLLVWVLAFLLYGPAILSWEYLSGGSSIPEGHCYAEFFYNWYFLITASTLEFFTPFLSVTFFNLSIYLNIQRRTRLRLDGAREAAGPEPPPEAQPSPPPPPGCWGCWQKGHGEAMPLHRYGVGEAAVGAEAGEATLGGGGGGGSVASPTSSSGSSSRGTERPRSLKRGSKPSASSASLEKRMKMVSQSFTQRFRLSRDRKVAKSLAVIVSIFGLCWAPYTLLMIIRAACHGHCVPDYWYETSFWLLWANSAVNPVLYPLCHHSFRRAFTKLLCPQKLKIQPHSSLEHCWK
Chain of Cysteinyl leukotriene receptor 1 (Homo sapiens) (Q9Y271 whole entry): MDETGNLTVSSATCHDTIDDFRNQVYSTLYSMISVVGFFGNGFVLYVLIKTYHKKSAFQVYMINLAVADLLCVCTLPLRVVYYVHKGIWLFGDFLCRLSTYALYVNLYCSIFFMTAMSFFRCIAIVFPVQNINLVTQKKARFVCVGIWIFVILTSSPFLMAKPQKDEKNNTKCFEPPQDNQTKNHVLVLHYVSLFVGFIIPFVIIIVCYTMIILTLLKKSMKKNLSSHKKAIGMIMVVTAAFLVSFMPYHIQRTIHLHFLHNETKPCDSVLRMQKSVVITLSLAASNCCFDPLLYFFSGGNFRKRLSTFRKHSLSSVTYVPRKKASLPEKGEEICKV
Chain of Caspase-3 (Homo sapiens) (P42574 29-175 limits assumed): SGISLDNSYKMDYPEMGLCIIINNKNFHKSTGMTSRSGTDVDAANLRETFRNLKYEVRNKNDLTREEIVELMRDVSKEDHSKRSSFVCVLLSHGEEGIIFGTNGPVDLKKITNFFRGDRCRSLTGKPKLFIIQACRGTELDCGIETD
Chain of Caspase-3 (Homo sapiens) (P42574 176-277 limits assumed): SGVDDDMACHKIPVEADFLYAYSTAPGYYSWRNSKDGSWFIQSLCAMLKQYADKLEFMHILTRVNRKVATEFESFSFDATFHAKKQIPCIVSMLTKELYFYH

O=C([C@@H](Cc1cccc(C(F)(F)F)c1)NS(=O)(=O)c1cc(F)c2c(c1)CCNC2)N1CCCC1
inhibition (Caspase-3 (Homo sapiens)): 2% | inhibition [1]: 19% | inhibition [2]: 2% | inhibition [3]: -6% | inhibition [4]: 29% | Papp [5]: 6.48 ×10⁻⁶ cm/s | inhibition [6]: 16% | inhibition [7]: 7% | inhibition [8]: -4% | inhibition [9]: 28% | inhibition (Homo sapiens [10]): 43% | inhibition [11]: 5% | inhibition [12]: 61% | inhibition [13]: 15% | inhibition [14]: -5% | inhibition [15]: -1% | inhibition [16]: 12% | inhibition [17]: 1% | inhibition [18]: 1% | inhibition [19]: 11% | inhibition [20]: 15% | inhibition [21]: 47% | inhibition (Homo sapiens [22]): 52% | inhibition [23]: 5% | inhibition [24]: 79% | inhibition [25]: 8% | inhibition [26]: 1% | IC50 [27]: 1.2 µM | inhibition [28]: 15% | inhibition [29]: 1% | Activity (MCF7): Non-Toxic | inhibition [30]: -8% | inhibition [31]: 43% | inhibition [32]: 1% | inhibition [33]: -4% | inhibition [34]: 25% | inhibition [35]: -1% | inhibition (Homo sapiens [36]): 11% | inhibition [37]: 6% | inhibition [38]: 0% | inhibition [39]: 7% | Activity (HFF): Non-Toxic
